Measured values: paper PMC4855835 (Chemical communications (Cambridge, England), 2016)

What was measured:
Static light scattering = assay type: physicochemical; conditions: pH7.4 PBS buffer, before ALP
Summary of the method: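 Static light scattering was measured on test compound solutions (12.5–50 µM) in pH 7.4 PBS, before and 24 h after adding alkaline phosphatase (2 U/mL). Scattering angle was 30 degrees; read-out was scattered intensity.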

[1] = test system: sarcoma osteogenic (Saos-2) cells; experiment: Cell viability of Saos-2 cells treated with precursors; assay type: cell-based, human; conditions: for concentration at which Saos-2 cells are inhibited: Fig. 4A and Fig. S6; for inhibitory activity at pH 8.0: hydrolysis of ester bond (Fig. S8)
Summary of the method: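 Saos-2 osteosarcoma cells, which overexpress alkaline phosphatase, were exposed to a range of test compound (phosphorylated peptide precursor) concentrations for 48 h. Viability was plotted as log-dose response curves, and IC90 was taken at 48 h. Human marrow stromal HS-5 cells served as the normal-cell comparison.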

[2] = Hydrogelation assay of self-assembly in water upon ALP addition; assay type: physicochemical; conditions: 1 mM, pH 7.4, ALP 3U/mL
Summary of the method: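 Self-assembly was screened by hydrogelation: the test compound at 1 mM in water, pH 7.4, was given alkaline phosphatase at 3 U/mL. The resulting state (gel, suspension or increased viscosity) was judged by eye. Nanostructures formed under the same conditions were imaged by TEM after 24 h.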

Saos-2 cells = experiment: Saos-2 cell viability with co-incubated ALP inhibitors or cell death inhibitors; assay type: cell-based, human; conditions: 48h; for effect of pan-caspase inhibitor zVAD-fmk on death of treated Saos-2 cells: 1p 20 μM, 2p 50 μM, 3p 20 μM, zVAD-fmk 45 μM; for effect of L-Phe on viability of treated Saos-2 cells / effect of levamisole on viability of treated Saos-2 cells: 1p 50 μM, 3p 50 μM, 2p 200 μM; for effect of L-Phe on viability of treated Saos-2 cells: L-Phe 1 mM; for effect of levamisole on viability of treated Saos-2 cells: levamisole 1 mM; for effect of necroptosis inhibitor Nec-1 on death of treated Saos-2 cells: Nec-1 50 μM
Summary of the method: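 Saos-2 cells were treated for 48 h with test compound plus an inhibitor. ALP inhibitors were levamisole 1 mM (tissue-nonspecific ALP) or L-phenylalanine 1 mM (placental ALP), with test compound at 50 or 200 µM. Death-pathway inhibitors were pan-caspase zVAD-fmk 45 µM or Nec-1 50 µM. Read-out was cell viability.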

[3] = test system: sarcoma osteogenic (Saos-2) cells; conditions: read-out: IC50 of carboplatin; 72 h; cited from earlier work

Row | Compound | aggregation behaviour by SLS at 50 μM (Static light scattering) | concentration at which Saos-2 cells are inhibited [1] | inhibitory activity at pH 8.0 [1] | state of the solution after addition of ALP [2] | effect of pan-caspase inhibitor zVAD-fmk on death of treated Saos-2 cells (Saos-2 cells) | effect of L-Phe on viability of treated Saos-2 cells (Saos-2 cells) | effect of levamisole on viability of treated Saos-2 cells (Saos-2 cells) | effect of necroptosis inhibitor Nec-1 on death of treated Saos-2 cells (Saos-2 cells) | IC50 [3]
1 | CNC(=O)[C@@H](Cc1ccc(OP(=O)(O)O)cc1)NC(=O)[C@@H](Cc1ccccc1)NC(=O)[C@@H](Cc1ccccc1)NC(=O)Cc1ccc2ccccc2c1 [1p] | starts to aggregates | ≥ 50 µM | remains | turns into a hydrogel | only slightly protects | unable to rescue the cells | increases the cell viability | significantly protects | –
2 | NNC(=O)[C@@H](Cc1ccc(OP(=O)(O)O)cc1)NC(=O)[C@@H](Cc1ccccc1)NC(=O)[C@@H](Cc1ccccc1)NC(=O)Cc1ccc2ccccc2c1 [2p] | – | ≥ 50 µM | – | turns into a hydrogel | only slightly protects | unable to rescue the cells | increases the cell viability | significantly protects | –
3 | COC(=O)[C@@H](Cc1ccc(OP(=O)(O)O)cc1)NC(=O)[C@@H](Cc1ccccc1)NC(=O)[C@@H](Cc1ccccc1)NC(=O)Cc1ccc2ccccc2c1 [3p] | – | ≥ 50 µM | decreases | forms a suspension | only slightly protects | unable to rescue the cells | increases the cell viability | significantly protects | –
4 | O=C(Cc1ccc2ccccc2c1)N[C@H](Cc1ccccc1)C(=O)N[C@H](Cc1ccccc1)C(=O)N[C@H](Cc1ccc(OP(=O)(O)O)cc1)C(=O)O [4p] | – | about 500 μM | – | becomes more viscous | – | – | – | – | –
5 | N.N.O=C([O-])C1(C(=O)[O-])CCC1.[Pt+2] [carboplatin] | – | – | – | – | – | – | – | – | 198 µM
